Experimental findings from ChEMBL document CHEMBL2169837 (J Med Chem, 2012) are described below.

Calls of active or inactive are those of the source. The rule behind the calls is not given here.

Experiment [1] addresses T1, Muscarinic acetylcholine receptor M1 (Homo sapiens, UniProt P11229).
T1 sequence (P11229 whole entry): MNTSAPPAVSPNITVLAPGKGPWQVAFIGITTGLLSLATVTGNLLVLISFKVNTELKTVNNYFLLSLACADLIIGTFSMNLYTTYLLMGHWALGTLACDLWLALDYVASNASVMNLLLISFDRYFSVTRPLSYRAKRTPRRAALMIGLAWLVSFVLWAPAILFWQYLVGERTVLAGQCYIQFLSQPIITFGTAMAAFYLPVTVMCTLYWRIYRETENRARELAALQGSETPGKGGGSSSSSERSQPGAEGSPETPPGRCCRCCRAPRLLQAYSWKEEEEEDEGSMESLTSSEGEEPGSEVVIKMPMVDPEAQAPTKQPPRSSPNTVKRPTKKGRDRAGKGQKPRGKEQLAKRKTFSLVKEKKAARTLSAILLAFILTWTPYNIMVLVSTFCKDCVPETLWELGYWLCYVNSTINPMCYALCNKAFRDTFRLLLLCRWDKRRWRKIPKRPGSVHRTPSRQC
In words: Binding affinity to human muscarinic M1 receptor.

Experiment [2] addresses T2, Vasopressin V2 receptor (Homo sapiens, UniProt P30518). In words: Binding affinity to SNAP-tagged vasopressin V2 receptor expressed in COS7 cells assessed as interaction with vasopressin V2/V1a receptor dimer after 1 hr by FRET assay. In kind it is cell-based. Conditions: COS-7. In a few lines:
(§1)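 Cos7 cells expressing SNAP-V1a, SNAP-V2 or both, 50000 cells/well. Incubated overnight at 4 °C with one donor plus one acceptor fluorescent ligand, each near its Kd. Signal given as %ΔF from the 665/620 ratio (excitation 335 nm) against mock cells. Receptor expression measured by SNAP-Lumi4-Tb labeling (100 nM, 1 h, room temperature), read at 620 nm.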

Experiment [3] concerns the target T2, Vasopressin V2 receptor. In words: Binding affinity to SNAP-tagged vasopressin V2 receptor expressed in COS7 cells after 1 hr by FRET assay. It is filed as cell-based. Conditions: COS-7. In a few lines: as §1
Experiment [4] is filed under the species Homo sapiens. Briefly: Selectivity ratio of Ki for human oxytocin receptor to Ki for human vasopressin V2 receptor.
The target of experiment [5] is T3, Oxytocin receptor (Homo sapiens, UniProt P30559).
T3 sequence (P30559 whole entry): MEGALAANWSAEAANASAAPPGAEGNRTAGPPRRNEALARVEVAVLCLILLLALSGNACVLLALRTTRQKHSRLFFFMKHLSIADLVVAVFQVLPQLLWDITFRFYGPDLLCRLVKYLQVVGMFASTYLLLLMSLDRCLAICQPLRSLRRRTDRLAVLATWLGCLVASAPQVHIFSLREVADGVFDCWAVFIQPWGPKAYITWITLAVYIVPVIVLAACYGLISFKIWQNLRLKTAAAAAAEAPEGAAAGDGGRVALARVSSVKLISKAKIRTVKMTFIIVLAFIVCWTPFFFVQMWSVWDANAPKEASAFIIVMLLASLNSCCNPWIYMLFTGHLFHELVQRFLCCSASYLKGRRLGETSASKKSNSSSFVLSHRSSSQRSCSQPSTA
In words: Displacement of [3H]-AVP from human oxytocin receptor expressed in CHO cells after 30 mins. In kind it is cell-based. In general terms: Displacement assays read how much labelled ligand stays bound in the presence of the test substance.

For experiment [6], the target named is T4, Vasopressin V1b receptor (Homo sapiens) (UniProt P47901).
T4 sequence (whole entry): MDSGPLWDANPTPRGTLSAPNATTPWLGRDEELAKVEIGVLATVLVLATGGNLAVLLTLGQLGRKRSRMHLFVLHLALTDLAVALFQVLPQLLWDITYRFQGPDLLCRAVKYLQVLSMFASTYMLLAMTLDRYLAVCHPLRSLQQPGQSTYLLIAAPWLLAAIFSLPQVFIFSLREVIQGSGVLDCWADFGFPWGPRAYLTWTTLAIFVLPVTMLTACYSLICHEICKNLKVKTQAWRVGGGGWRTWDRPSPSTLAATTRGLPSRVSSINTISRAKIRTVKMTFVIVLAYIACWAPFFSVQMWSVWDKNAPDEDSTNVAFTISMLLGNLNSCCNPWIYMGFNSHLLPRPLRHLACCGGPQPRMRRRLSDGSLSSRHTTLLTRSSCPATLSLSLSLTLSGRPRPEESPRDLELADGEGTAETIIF
Briefly: Displacement of [3H]-AVP from human vasopressin V1b receptor expressed in CHO cells at 10 uM after 30 mins. It is filed as cell-based. In a few lines: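 Human OTR, V1aR or V1bR membranes from CHO cells, [3H]-AVP displacement with compound at a single 10 μM concentration, 30 min at 30 °C in Tris-HCl pH 7.4/MgCl2/BSA buffer.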

Experiment [7] has as its target T5, Vasopressin V1b receptor (Homo sapiens, UniProt P47901).
T5 sequence (P47901 whole entry): T4 sequence (whole entry)
In words: Displacement of [3H]-AVP from human vasopressin V1b receptor expressed in CHO cells after 30 mins. It is filed as cell-based.

Experiment [8] has as its target T6, Vasopressin V1a receptor (Homo sapiens, UniProt P37288). In words: Displacement of [3H]-AVP from human vasopressin V1a receptor expressed in CHO cells after 30 mins. In kind it is cell-based.
Target sequence in this assay (P37288 whole entry): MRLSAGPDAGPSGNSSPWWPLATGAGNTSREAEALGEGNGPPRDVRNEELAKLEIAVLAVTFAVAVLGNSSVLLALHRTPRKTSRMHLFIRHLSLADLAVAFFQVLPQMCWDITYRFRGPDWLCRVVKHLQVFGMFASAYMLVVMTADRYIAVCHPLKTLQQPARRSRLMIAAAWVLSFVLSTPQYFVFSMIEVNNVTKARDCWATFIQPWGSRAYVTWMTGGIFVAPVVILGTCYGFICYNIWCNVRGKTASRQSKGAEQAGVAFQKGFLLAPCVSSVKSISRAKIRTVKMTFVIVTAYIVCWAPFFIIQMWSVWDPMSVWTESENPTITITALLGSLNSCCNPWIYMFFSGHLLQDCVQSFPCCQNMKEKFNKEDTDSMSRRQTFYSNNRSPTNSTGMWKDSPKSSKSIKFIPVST
For experiment [9], the target named is T2, Vasopressin V2 receptor. Briefly: Binding affinity to SNAP-tagged vasopressin V2 receptor expressed in HEK293 cells after 1 hr by TR-FRET assay. In kind it is cell-based. In a few lines: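 HEK 293T cells electroporated with SNAP-tag–V2R and grown 48 h. Receptor labeled 1 h at 37 °C with SNAP-Lumi4-Tb (100 nM) or SNAP-RED (300 nM), then washed. Rising fluorescent-ligand concentrations added and incubated overnight at 4 °C. TR-FRET read with excitation 340 nm, emission 620/665 nm. Nonspecific binding taken with 10 μM unlabeled ligand. Kd from saturation, three experiments in triplicate.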

In experiment [10] the target is T2, Vasopressin V2 receptor. Briefly: Antagonist activity at human vasopressin V2 receptor expressed in CHO cells assessed as inhibition of AVP-induced cAMP accumulation after 30 mins by TR-FRET based HTRF assay. In kind it is functional, cell-based. Put shortly: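 CHO cells stably expressing human V2R, 5 × 10^3 per well on polyornithine, used 24 h after seeding. Incubated 30 min at 37 °C with compound (10−12 to 10−5 M) plus phosphodiesterase inhibitor RO 201724 0.1 mM. Antagonist mode run with 1 nM AVP. Cells lysed and cAMP read by HTRF (TR-FRET). Kact/Kinact from three independent experiments in triplicate, mean ± SEM.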
(In general: cAMP levels reflect the balance of adenylyl cyclase and phosphodiesterase activity.)

The target in experiment [11] is T2, Vasopressin V2 receptor. In words: Agonist activity at human vasopressin V2 receptor expressed in CHO cells assessed as cAMP accumulation after 30 mins by TR-FRET based HTRF assay. In kind it is functional, cell-based. Put shortly:
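CHO cells stably expressing human V2R, 5 × 10^3 per well on polyornithine, used 24 h after seeding. Cells lysed and cAMP read by HTRF (TR-FRET). Kact/Kinact from three independent experiments in triplicate, mean ± SEM.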

For experiment [12], the target named is T2, Vasopressin V2 receptor. In words: Displacement of [3H]-AVP from human vasopressin V2 receptor expressed in CHO cells after 30 mins. It is filed as cell-based.
Experiment [13] is described as follows: Binding affinity to vasopressin V2 receptor in rabbit kidney membranes. It is filed as cell membranes, Oryctolagus cuniculus, Membrane.
Experiment [14] concerns the target T3, Oxytocin receptor. In words: Binding affinity to oxytocin receptor. Put shortly:
(§2)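 Membranes (5 μg protein) from CHO cells stably expressing human V2R, V1aR, V1bR or OTR. Incubated 30 min at 30 °C in 50 mM Tris-HCl pH 7.4, 5 mM MgCl2, 1 mg/mL BSA with [3H]-AVP (1−2 nM) and competitor from 100 pM to 100 μM. Nonspecific binding with 10 μM AVP. GF/C filtration; Ki by nonlinear least-squares regression. Triplicate, at least three membrane batches.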

For experiment [15], the target named is T6, Vasopressin V1a receptor. Briefly: Binding affinity to vasopressin V1a receptor. Put shortly:
as §2
Target sequence in this assay (P37288 whole entry): as above

In experiment [16] the target is Vasopressin V2 receptor (Oryctolagus cuniculus). In words: Binding affinity to vasopressin V2 receptor.
The target in experiment [17] is T6, Vasopressin V1a receptor. In words: Binding affinity to SNAP-tagged vasopressin V1a receptor expressed in COS7 cells assessed as interaction with vasopressin V2/V1a receptor dimer after 1 hr by FRET assay. In kind it is cell-based. The note with it: COS-7. Put shortly: as §1
Target sequence in this assay (P37288 whole entry, looked up): as the sequence (P37288 whole entry) above
Experiment [18] deals with T6, Vasopressin V1a receptor. Briefly: Binding affinity to SNAP-tagged vasopressin V1a receptor expressed in COS7 cells after 1 hr by FRET assay. In kind it is cell-based. The note with it: COS-7. In a few lines:
as §1
Target sequence in this assay (P37288 whole entry, looked up): as the sequence (P37288 whole entry) above

T2 sequence (P30518 whole entry): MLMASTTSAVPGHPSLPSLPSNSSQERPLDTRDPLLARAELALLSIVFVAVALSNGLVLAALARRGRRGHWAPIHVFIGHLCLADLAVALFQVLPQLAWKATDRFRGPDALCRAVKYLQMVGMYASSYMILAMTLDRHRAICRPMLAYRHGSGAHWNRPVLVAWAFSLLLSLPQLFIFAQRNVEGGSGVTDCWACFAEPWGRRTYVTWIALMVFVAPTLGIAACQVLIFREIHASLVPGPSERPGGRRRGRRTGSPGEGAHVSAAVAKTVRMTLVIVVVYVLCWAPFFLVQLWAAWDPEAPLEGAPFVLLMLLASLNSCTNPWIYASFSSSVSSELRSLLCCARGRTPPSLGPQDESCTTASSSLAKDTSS

Usually Ki stands for a dissociation constant, usually derived from enzyme kinetics or from competition with a known ligand. In turn, `O=C(CCC1=[N+]2C(C=C1)Cc1ccc(-c3cccs3)n1[B-]2(F)F)NCCCCCCN1CCN(CC(=O)N2c3ccccc3C(=O)Nc3cccnc32)CC1` (centres undefined) came in with an inhibitory constant (Ki) in experiment [1] of 8.8 nM.
In general, inhibition refers to the share of the control response that was lost under treatment. As a reminder, the Kd is the constant that tells how readily two partners part at equilibrium. Higher therefore signals a looser complex. By Kb is commonly meant the equilibrium dissociation constant of an antagonist, usually derived from a functional assay. As for `CCN1/C(=C/C=C/C=C/C2=[N+](CC)c3ccc(S(=O)(=O)[O-])cc3C2(C)C)C(C)(CCCC(=O)NCCn2cc(CNC(=O)CCC(=O)NC3CCCN(C(=O)c4ccc(NC(=O)c5ccccc5-c5ccccc5)cc4)c4ccccc43)nn2)c2cc(S(=O)(=O)O)ccc21` (centres undefined), the result in experiment [2] and in experiment [3] was Active. For the same compound, the Ratio Ki in experiment [4] worked out at 32. In addition, the inhibition constant Ki in [5] is 184 nM; in experiment [7], more than 10000 nM; in [8], 621 nM; in [12] it was 5.69 nM. The inhibition was less than 50% in experiment [6] and “Dose-dependent effect” in experiment [10]. The Kd in experiment [9] stood at 1.38 nM. For the same compound, in [10], the Kb is 0.1 nM. In [11], the result was inactive.
Regarding `Cc1ccccc1C(=O)Nc1ccc(C(=O)N2CCCCc3ccccc32)cc1`, the Ki in [13] is 7.2 nM; in experiment [14], 30 nM; in experiment [15], 8.1 nM; in experiment [12], 2.68 nM; in [16] it was 7.2 nM. Also, the inhibition result in experiment [10] was “Dose-dependent effect”. For the same compound, the result in [11] was inactive.
As for `COc1ccc(C[C@@H](NC(=O)CCc2ccc(O)cc2)C(=O)N[C@@H](Cc2ccccc2)C(=O)N[C@@H](CCC(N)=O)C(=O)N[C@@H](CC(N)=O)C(=O)N[C@@H](CCCNC(=N)N)C(=O)N2CCC[C@H]2C(=O)N[C@@H](CCCCNC(=O)CCCCC2(C)C(/C=C/C=C/C=C3\N(CCCS(=O)(=O)O)c4ccc(S(=O)(=O)[O-])cc4C3(C)C)=[N+](CCCS(=O)(=O)O)c3ccc(S(=O)(=O)O)cc32)C(N)=O)cc1` (some centres undefined), the outcome in experiment [17] and in experiment [18] was Active.
`O=C(Nc1ccc(C(=O)N2CCCCc3ccccc32)cc1)c1ccccc1-c1ccccc1`: the inhibition constant Ki was 7.6 nM in experiment [13], 63 nM in experiment [14], 14.1 nM in experiment [15] and 7.5 nM in [16]. In experiment [10], the inhibition entry is “Dose-dependent effect”. Further, in [11], the outcome was inactive.
Consider `O=C(CCC1=[N+]2C(C=C1)Cc1ccc(-c3cccs3)n1[B-]2(F)F)NCCN1CCN(CC(=O)N2c3ccccc3C(=O)Nc3cccnc32)CC1` (centres undefined), for which the inhibition constant (Ki) in [1] is more than 1000 nM.
